Reference: ChEMBL document CHEMBL4261657, “Discovery of Clinical Candidate 2-(4-(2-((1 H-Benzo[ d]imidazol-2-yl)thio)ethyl)piperazin-1-yl)- N-(6-methyl-2,4-bis(methylthio)pyridin-3-yl)acetamide Hydrochloride [K-604], an Aqueous-Soluble Acyl-CoA:Cholesterol O-Acyltransferase-1 Inhibitor” (J Med Chem, 2018)
Calls of active or inactive are those of the source. The calls are words filed in the database; no cut-off is given here.

How the values were obtained:
Hamster [1] = assay: Antiatherosclerotic activity in cholesterol fed F1B hamster model of diet-induced atherosclerosis assessed as reduction in lipid accumulation areas at 3 mg/kg; type: functional, Cricetinae, Bio F1B; set-up: scale not given: the % may be the effect or the level left
Hamster [2] = assay: Antiatherosclerotic activity in Bio F1B hamster model of diet-induced atherosclerosis assessed as reduction in CE to FC ratio in intestine at 0.3 to 10 mg/kg/day added to chow pellets; type: functional, organism-based; settings: Cricetinae
Hamster [3] = assay: Antiatherosclerotic activity in Bio F1B hamster model of diet-induced atherosclerosis assessed as reduction in total plasma cholesterol at 0.3 to 10 mg/kg/day added to chow pellets relative to control; type: functional, organism-based; settings: Cricetinae
Method in brief: (§1)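 Male Bio F1B hamsters (8 weeks old) were fed CE-2 chow with 0.3% cholesterol and 10% coconut oil for 10 weeks, with compound mixed into the chow (n=7 per dose; reference group n=6). Plasma TC was measured by enzymatic kit. Aorta was perfusion-fixed with 4% paraformaldehyde under pentobarbital anaesthesia, opened and stained with oil red O, and lipid area was measured by image analysis. Results are % of control ± SD, analysed by Dunnett's test.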

[4] = Toxicity in rabbit; type: organism-based, Oryctolagus cuniculus; settings: in vivo
Method in brief: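 Preliminary adrenal toxicity test in male rabbits (four per group) given a single intravenous injection. Adrenal glands were examined 24 h after dosing for necrosis of zona fasciculata cells. The read-out was the number of animals affected per group. PD-132301-2 served as the positive control.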

Hamster [5] = assay: Antiatherosclerotic activity in Bio F1B hamster model of diet-induced atherosclerosis assessed as reduction in CE to FC ratio in liver at 0.3 to 10 mg/kg/day added to chow pellets; type: functional, organism-based; settings: Cricetinae
Hamster [6] = assay: Antiatherosclerotic activity in cholesterol fed F1B hamster model of diet-induced atherosclerosis assessed as reduction in lipid accumulation areas at 10 mg/kg; type: functional, Cricetinae, Bio F1B; set-up: scale not given: the % may be the effect or the level left
Hamster [7] = assay: Toxicity in Bio F1B hamster model of diet-induced atherosclerosis assessed as reduction in CE to FC ratio in adrenal gland at 0.3 to 10 mg/kg/day added to chow pellets; type: organism-based; settings: cricetinae, in vivo, po
Hamster [8] = assay: Antiatherosclerotic activity in cholesterol fed F1B hamster model of diet-induced atherosclerosis assessed as reduction in lipid accumulation areas at 30 mg/kg; type: functional, Cricetinae, Bio F1B; set-up: scale not given: the % may be the effect or the level left
Hamster [9] = assay: Antiatherosclerotic activity in Bio F1B hamster model of diet-induced atherosclerosis assessed as reduction in lipid accumulation areas in aortic arch at 0.3 to 10 mg/kg/day added to chow pellets by oil red O staining based assay relative to control; type: functional, organism-based; settings: Cricetinae; method in brief: as §1

CC(C)c1cc(C(C)C)c(CC(=O)NS(=O)(=O)Oc2c(C(C)C)cccc2C(C)C)c(C(C)C)c1 [AVASIMIBE]
Activity (Hamster [1]): 68% | Activity (Hamster [2]): Active | Activity (Hamster [3]): Active | NOAEL [4]: 5 mg/kg | Activity (Hamster [5]): Active | Activity (Hamster [6]): 86% | Activity (Hamster [7]): Non-Toxic | Activity (Hamster [8]): 93% | Activity (Hamster [9]): Active
